Broadly, the IC50 is the midpoint of a concentration-inhibition curve. The low end stands for higher potency, the high end for lower potency. One may read the pA2 as the negative logarithm of the molar antagonist concentration that doubles the agonist concentration needed for the same response. Low readings indicate lower antagonist potency, high ones higher antagonist potency. As usually defined, the logP is a log measure of how a compound divides between an organic and an aqueous phase. A word on the logD: it is the decadic logarithm of the distribution of all forms, ionised or not, between an organic phase and buffer at a given pH. A high value points to a more lipophilic compound.

SMILES strings stand for the structures.

The target in series [1] is T1, 5-hydroxytryptamine receptor 1A (Rattus norvegicus, UniProt P19327).
T1 sequence (P19327 whole entry): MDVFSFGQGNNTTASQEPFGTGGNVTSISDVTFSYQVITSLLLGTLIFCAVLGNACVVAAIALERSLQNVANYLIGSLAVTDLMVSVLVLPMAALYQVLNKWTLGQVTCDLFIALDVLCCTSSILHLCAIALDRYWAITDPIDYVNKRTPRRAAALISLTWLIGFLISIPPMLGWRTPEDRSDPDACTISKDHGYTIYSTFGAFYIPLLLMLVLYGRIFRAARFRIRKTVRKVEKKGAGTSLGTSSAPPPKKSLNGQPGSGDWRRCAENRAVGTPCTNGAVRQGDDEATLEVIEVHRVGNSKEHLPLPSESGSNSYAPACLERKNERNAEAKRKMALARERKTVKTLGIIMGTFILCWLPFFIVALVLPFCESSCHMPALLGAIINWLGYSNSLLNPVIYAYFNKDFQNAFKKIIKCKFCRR
Briefly: Inhibition activity against 5-hydroxytryptamine 1A receptor in rat hippocampus membranes using radio binding assays. It is filed as cell membranes, Membrane. Put shortly: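 Displacement of 0.5 nM [3H]8-OH-DPAT from 5-HT1A sites in rat hippocampal membranes, following a previously reported method. IC50 in nM, mean of at least 3 determinations ±SEM unless indicated otherwise.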

For series [2], the target named is Serotonin (5-HT) receptor (Homo sapiens) (UniProt P30939+P41595+Q13639+P28222+P46098+P08908+P28221+P28223+P28335+P28566+P34969+P50406+P47898+A5X5Y0+O95264+Q70Z44+Q8WXA8). Kind of series: 5-hydroxytryptamine level in K+ induced 5-hydroxytryptamine release in guinea pig cortex. It is filed as functional, tissue-based. The settings on record: Cavia porcellus, target entry is the homologue from another species. Put shortly:
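Guinea pig (male Dunkin-Hartley) cerebral cortex slices loaded with [3H]5-HT for 30 min, then superfused with oxygenated Krebs solution. Two 4-min 30 mM K+ pulses at 68 and 108 min (S1, S2). Sumatriptan 3 µM, alone or with test compound at 30 nM, 300 nM or 3 µM, given before and during S2. Tabulated value is at 300 nM, reported as % of control S2/S1 ratio; mean (SEM) of 3-4 determinations.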

Series [3] in a line: pA2 value for the effect in RSV model. It is filed as functional. Put shortly: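 Isolated rabbit saphenous vein segments were held in organ baths and given two cumulative sumatriptan concentration-response curves. The second curve was run after 60 min incubation with antagonist or vehicle. Apparent pA2 was derived from a single antagonist concentration in at least three preparations.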

For series [4], the target named is 5-hydroxytryptamine receptor 1B (Rattus norvegicus, UniProt P28564). Briefly: Inhibition affinity against 5-HT-1B receptor in rat frontal cortex using radio binding assay. It is filed as tissue-based.
Series [5] concerns the target Sodium-dependent serotonin transporter (Homo sapiens, UniProt P31645). Kind of series: Inhibition of 5-hydroxytryptamine reuptake.
Series [6] in a line: Partition coefficient (logP). The settings on record: octanol/water.
Series [7] in a line: Partition coefficient (logD7.4). The settings on record: octanol/water, pH 7.4.

Sodium-dependent serotonin transporter, sequence (P31645 whole entry): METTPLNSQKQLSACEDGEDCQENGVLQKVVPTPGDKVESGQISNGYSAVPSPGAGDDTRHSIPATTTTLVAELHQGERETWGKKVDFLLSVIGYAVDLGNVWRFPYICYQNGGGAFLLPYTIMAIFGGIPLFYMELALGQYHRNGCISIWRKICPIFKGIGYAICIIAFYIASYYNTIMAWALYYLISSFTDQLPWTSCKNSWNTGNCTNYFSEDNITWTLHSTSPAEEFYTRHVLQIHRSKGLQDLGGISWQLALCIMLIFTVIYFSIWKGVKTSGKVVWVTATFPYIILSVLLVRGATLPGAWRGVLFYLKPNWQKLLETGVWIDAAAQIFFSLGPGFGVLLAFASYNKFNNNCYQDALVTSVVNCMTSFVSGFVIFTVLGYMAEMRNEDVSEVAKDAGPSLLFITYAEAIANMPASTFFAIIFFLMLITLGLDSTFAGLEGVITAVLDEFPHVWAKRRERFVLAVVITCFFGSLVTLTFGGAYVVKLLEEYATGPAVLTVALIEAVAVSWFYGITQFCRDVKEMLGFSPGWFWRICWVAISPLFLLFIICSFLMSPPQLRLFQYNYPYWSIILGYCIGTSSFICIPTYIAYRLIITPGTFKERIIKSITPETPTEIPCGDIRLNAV
5-hydroxytryptamine receptor 1B, sequence (P28564 whole entry): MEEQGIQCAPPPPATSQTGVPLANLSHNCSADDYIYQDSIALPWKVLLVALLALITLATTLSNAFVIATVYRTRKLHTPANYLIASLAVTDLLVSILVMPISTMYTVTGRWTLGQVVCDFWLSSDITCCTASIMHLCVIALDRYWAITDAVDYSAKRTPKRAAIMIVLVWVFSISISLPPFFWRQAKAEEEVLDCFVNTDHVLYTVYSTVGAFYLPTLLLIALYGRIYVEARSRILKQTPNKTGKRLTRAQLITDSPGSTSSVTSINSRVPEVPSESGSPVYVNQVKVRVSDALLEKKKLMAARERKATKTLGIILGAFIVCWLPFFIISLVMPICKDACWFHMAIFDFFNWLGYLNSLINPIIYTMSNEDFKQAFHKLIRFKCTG

On to `COc1ccc(NC(=O)c2ccc(-c3ccc(-c4nnc(C)o4)cc3C)cc2)cc1N1CCN(C)CC1`, for which the IC50 in series [1] is > 1000 nM; in series [4] it was 0.93 nM; in series [5], > 1000 nM. In addition, in series [2], the Control was 147%. Further, the pA2 in series [3] came to 9.1.
The molecule `Cc1nc(-c2ccc(-c3ccc(C(=O)N4CCc5cc6c(cc54)C4(CCN(C)CC4)CO6)cc3)c(C)c2)no1` [SB-224289] had a Control in series [2] of 134%. The same molecule gave a logP in series [6] of 6.29. Moreover, the pA2 in series [3] turned out to be 7.4. This molecule registered a logD in series [7] of 4.64. The IC50 in series [4] came out at 2 nM; in series [5], 4700 nM.
As for `COc1ccc(NS(=O)(=O)c2ccc(-c3ccc(-c4nnc(C)o4)cc3C)cc2)cc1N1CCN(C)CC1`, the figures for the IC50 in series [1], in series [4] and in series [5] were 700 nM, 60 nM and > 1000 nM, respectively. In series [2], this molecule displayed a Control of 155%. The same molecule showed a logP in series [6] of 4.04. The pA2 in series [3] turned out to be 7. The same molecule gave a logD in series [7] of 3.6.
In the case of `COc1ccc(NC(=O)c2ccc(-c3ccc(C(=N)N)cc3C)cc2)cc1N1CCN(C)CC1`, the IC50 in series [1] is 23 nM; in series [4], 0.5 nM; in series [5], 407 nM. The molecule also came in with a Control in series [2] of 155%. Moreover, the logP in series [6] amounted to 3.61. Also, in series [3], the pA2 amounted to 9.6. In series [7], the logD was -0.35.
In the case of `Cc1nnc(-c2ccc(-c3ccc(C(=O)Nc4ccc(O)c(N5CCN(C)CC5)c4)cc3)c(C)c2)o1`, the IC50 in series [1] was > 100 nM; in series [4], 6.3 nM; in series [5], 4700 nM. For the same molecule, the Control in series [2] turned out to be 147%. The logP in series [6] was found to be 3.54. In series [3], this molecule gave a pA2 of 8. In series [7], the logD was 3.12.
Consider `Cc1nnc(-c2ccc(-c3ccc(C(=O)Nc4ccc(OS(C)(=O)=O)c(N5CCN(C)CC5)c4)cc3)c(C)c2)o1`, for which the IC50 came out at 7000 nM in series [1], 70 nM in series [4] and 3800 nM in series [5]. This molecule also displayed a Control in series [2] of 166%. The logP in series [6] is 3.38. In series [3], this molecule displayed a pA2 of 8.3. The molecule also yielded a logD in series [7] of 2.96.
With `Cc1nc(-c2ccc(-c3ccc(C(=O)Nc4ccc(OCCF)c(N5CCN(C)CC5)c4)cc3)c(C)c2)no1`, the figures for the IC50 in series [1], in series [4] and in series [5] were 5000 nM, 10 nM and 900 nM, respectively. Further, in series [2], the Control is 107%. The molecule also came in with a logP in series [6] of 5.33. In addition, the pA2 in series [3] is given as 8.3. The logD in series [7] is 4.91.
`Cc1nc(-c2ccc(-c3ccc(C(=O)Nc4ccc(O)c(N5CCN(C)CC5)c4)cc3)c(C)c2)no1`: the IC50 in series [1] is > 1000 nM; in series [4], 7.3 nM; in series [5] it was > 1000 nM. The same molecule came in with a Control in series [2] of 122%. The lipophilicity (logP) in series [6] was determined as 4.33. The molecule further came in with a pA2 in series [3] of 7.3. Besides, the logD in series [7] was found to be 3.91.
In the case of `COc1ccc(NC(=O)c2ccc(-c3ccc(-c4noc(C)n4)cc3C)cc2)cc1N1CCN(C)CC1` [GR-127935], the IC50 in series [1] was found to be 425 nM; in series [4] it was 1.6 nM; in series [5] it was 1000 nM. In series [6], the logP was 4.9. Also, the pA2 in series [3] turned out to be 9.9. In series [7], this molecule had a logD of 4.48.
`Cc1nc(-c2ccc(-c3ccc(C(=O)Nc4ccc(OS(=O)(=O)C(F)(F)F)c(N5CCN(C)CC5)c4)cc3)c(C)c2)no1`: the IC50 was > 10000 nM in series [1], 700 nM in series [4] and > 1000 nM in series [5]. The molecule further showed a logP in series [6] of 6.06. The molecule further gave a logD in series [7] of 5.64.
On to `COc1ccc(NC(=O)c2ccc(-c3ccc(C(N)=O)cc3C)cc2)cc1N1CCN(C)CC1`, for which the IC50 is 57 nM in series [1], 1.3 nM in series [4] and > 1000 nM in series [5]. The molecule also displayed a Control in series [2] of 162%. The molecule further had a logP in series [6] of 3.6. The molecule further showed a pA2 in series [3] of 10. Further, in series [7], the logD amounted to 3.18.

The values are drawn from ChEMBL document CHEMBL1133697, “New selective and potent 5-HT(1B/1D) antagonists: chemistry and pharmacological evaluation of N-piperazinylphenyl biphenylcarboxamides and biphenylsulfonamides” (J Med Chem, 2000).
